Drawing on ChEMBL document CHEMBL1129597, “2-[2'-(Dimethylamino)ethyl]-1,2-dihydro- 3H-dibenz[de,h]isoquinoline-1,3-diones with substituents at positions 4, 8, 9, 10, and 11. Synthesis, antitumor activity, and quantitative structure-activity relationships” (J Med Chem, 1996), this text covers IC50, Toxicity ratio and Cardiotoxicity for 18 compounds.

Test [1] relates to A549. The test is described as follows: Activity against A549 cancer cell line. In kind it is functional, cell-based. The settings on record: Homo sapiens.
The subject of test [2] is L1210. The test is described as follows: Antitumor activity against sensitive L1210 murine leukemia cell lines. The class given is functional, cell-based. The settings on record: Mus musculus. In a few lines:
(§1)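 Murine L1210 leukemia cells, sensitive or MDR subline, in culture. Continuous drug exposure during MTT assay. Five concentrations per analogue, six determinations per concentration. The IC50 was derived.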

Test [3] concerns L1210. The test can be described thus: Antitumor activity against murine leukemia L1210 cell line. The settings on record: Mus musculus. In kind it is functional, cell-based. In a few lines:
as §1

For test [4], the system named is MCF7. The test is described as follows: Antitumor activity against human mammary carcinoma mitoxantrone-resistant […] breast cell line. In kind it is functional, cell-based.
Test [5] deals with MCF7. The test is described as follows: Antitumor activity against human mammary carcinoma doxorubicin-resistant […] breast cell line. In kind it is functional, cell-based.
Test [6] deals with MCF7. The test can be described thus: Antitumor activity against human mammary carcinoma sensitive […] breast cell line. In kind it is functional, cell-based.
Test [7] relates to OVCAR-3. The test is described as follows: Antitumor activity against human ovarian OVCAR-3 cell lines. The class given is functional, cell-based. In a few lines: (§2)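 Cultured human tumor cells (melanoma UACC375, ovarian OVCAR3) under continuous drug exposure. Growth was read by sulforhodamine or MTT assay. Five concentrations per analogue, six determinations per concentration. IC50 values were derived from these.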

For test [8], the species on record is Rattus norvegicus. The test can be described thus: Cardiotoxicity measured by the ATP/protein ratio compared with untreated controls using neonatal rat heart myocyte assay. The class given is functional. More on the design: Cardiotoxicity: unit not given here. In a few lines: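 Neonatal rat heart myocytes exposed to drug for 1 h. The ATP/protein ratio was measured versus untreated control myocytes. IC50 is the concentration reducing this ratio to 50% of control.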

In test [9] the test system is WiDr. The test is described as follows: Activity against human colon carcinoma sensitive WiDr cell line. In kind it is functional, cell-based.
Test [10] concerns WiDr. The test can be described thus: Activity against human colon carcinoma multi drug resistant (MDR)-WiDr cell line. In kind it is functional, cell-based.
In test [11] the test system is UACC-375. The test can be described thus: Antitumor activity against human melanoma UACC375 cell line. The class given is functional, cell-based. In a few lines:
as §2

The nature of test [12]: The quotient of the IC50 in the myocytes divided by the mean IC50 in the three cell lines. In kind it is functional. In a few lines:
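Calculated index: the myocyte IC50 divided by the mean IC50 across three tumor lines (sensitive L1210, melanoma UACC375, ovarian OVCAR3).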

What is called IC50 is the concentration at which inhibition is half-maximal. For `CN(C)CCN1C(=O)c2cccc3cc4ccc(O)cc4c(c23)C1=O`, the half-inhibitory concentration (IC50) was 0.0017 µM in test [1]; 0.189 µM in test [2]; 0.54 µM in [3]; 0.017 µM in test [4]; 0.035 µM in [5]; 0.0058 µM in test [6]. The IC50 in [7] was 2.13 µM; in test [8] it was over 27 µM; in test [9] it was 0.017 µM; in test [10] it was 0.24 µM; in test [11], 1.22 µM. Besides, the Toxicity ratio in test [12] is reported as over 23.

Regarding `CN(C)CCN1C(=O)c2cccc3cc4c(O)cccc4c(c23)C1=O`, the IC50 in test [1] is 0.06 µM; in test [2] it was 0.108 µM; in test [3], 0.067 µM; in [4] it was 0.12 µM; in test [5] it was 0.23 µM; in [6], 0.083 µM. Further, the half-maximal inhibitory concentration (IC50) in test [7] was 0.216 µM; in test [8], 2.95 µM; in test [9], 0.13 µM; in [10], 0.9 µM; in [11], 0.27 µM. Also, in test [12], the Toxicity ratio is on record as 15.

For the compound `CN(C)CCN1C(=O)c2cccc3cc4ccc(F)cc4c(c23)C1=O`, the 50% inhibitory concentration (IC50) in test [1] worked out at 0.0048 µM; in test [2], 0.0081 µM; in test [4] it was 0.012 µM; in test [5], 0.025 µM; in [6], 0.015 µM; in test [7] it was 0.0067 µM. In addition, the IC50 in test [8] came out at 0.456 µM; in [9], 0.017 µM; in test [10], 0.013 µM; in test [11] it was 0.016 µM. The Toxicity ratio in test [12] is given as 45.6.

As to `CN(C)CCN1C(=O)c2cccc3cc4ccc(C#N)cc4c(c23)C1=O`, the concentration for half-maximal inhibition (IC50) in test [1] worked out at 0.0022 µM; in [2] it was 0.015 µM; in [3] it was 0.013 µM; in test [4] it was 0.012 µM; in [5], 0.02 µM; in [6], 0.013 µM. The IC50 in test [7] was 0.012 µM; in [8] it was 0.105 µM; in [9] it was 0.011 µM; in [10], 0.016 µM; in [11], 0.01 µM. Also, the Toxicity ratio in [12] worked out at 9.

For the compound `CN(C)CCN1C(=O)c2cccc3cc4ccc(-c5ccccc5)cc4c(c23)C1=O`, the IC50 in [1] came out at 0.12 µM; in test [2], 0.07 µM; in test [3] it was 0.128 µM; in [4], 0.033 µM; in [5] it was 0.19 µM; in test [6], 0.07 µM. Also, the half-inhibitory concentration (IC50) was 0.348 µM in test [7], 0.18 µM in test [9], 0.32 µM in test [10] and 1.86 µM in [11].

`CN(C)CCN1C(=O)c2cccc3cc4cccc(Cl)c4c(c23)C1=O`: the IC50 was determined as 0.061 µM in test [1]; 1.78 µM in test [2]; 0.617 µM in test [3]; 0.12 µM in test [4]; 0.71 µM in [5]; 0.34 µM in [6]. The IC50 in test [7] was 9 µM; in test [8] it was 8.23 µM; in [9], 0.39 µM; in test [10], 1 µM; in test [11] it was 2.06 µM. For the same compound, the Toxicity ratio in [12] is 1.9.

Regarding `CN(C)CCN1C(=O)c2cccc3cc4ccc(Cl)cc4c(c23)C1=O`, the IC50 in [1] stood at 0.0082 µM; in test [2] it was 0.0051 µM; in test [3], 0.0077 µM; in test [4], 0.048 µM; in [5] it was 0.008 µM; in test [6], 0.058 µM. The IC50 in test [7] amounted to 0.064 µM; in [8] it was 0.771 µM; in test [9] it was 0.017 µM; in test [10], 0.085 µM; in test [11] it was 0.064 µM. Further, the Toxicity ratio in [12] worked out at 18.

In the case of `CN(C)CCN1C(=O)c2cccc3cc4cc(Cl)ccc4c(c23)C1=O`, the IC50 in test [1] was 0.0099 µM; in test [2] it was 0.0077 µM; in [3] it was 0.0077 µM; in [4], 0.068 µM; in [5] it was 0.071 µM; in test [6], 0.049 µM. For the same compound, the IC50 came out at 0.231 µM in test [7]; 1.54 µM in test [8]; 0.1 µM in test [9]; 0.14 µM in test [10]; 0.09 µM in test [11]. The Toxicity ratio in test [12] stood at 14.

Turning to `CN(C)CCN1C(=O)c2cccc3cc4ccc(I)cc4c(c23)C1=O`, the concentration for half-maximal inhibition (IC50) in test [1] is 0.031 µM; in test [2], 0.312 µM; in [3], 0.052 µM; in test [4], 0.049 µM; in test [5], 0.059 µM; in [6], 0.042 µM. The IC50 was 0.176 µM in test [7]; 4.79 µM in [8]; 0.04 µM in [9]; 0.13 µM in test [10]; 0.624 µM in [11]. Also, the Toxicity ratio in test [12] turned out to be 13.

As to `COc1cccc2c3c4c(cccc4cc12)C(=O)N(CCN(C)C)C3=O`, the IC50 in [1] worked out at 0.0048 µM; in test [2] it was 0.013 µM; in test [3], 0.018 µM; in [4], 0.0054 µM; in test [5] it was 0.067 µM; in [6], 0.12 µM. Further, the 50% inhibitory concentration (IC50) stood at 0.052 µM in test [7]; 0.806 µM in test [8]; 0.009 µM in test [9]; 0.03 µM in test [10]; 0.052 µM in [11]. For the same compound, the Toxicity ratio in test [12] is 21.

For `CN(C)CCNc1ccc2cc3ccccc3c3c2c1C(=O)N(CCN(C)C)C3=O`, the half-inhibitory concentration (IC50) in test [1] came to 0.078 µM; in test [2], 0.21 µM; in test [3], 0.245 µM; in test [4] it was 0.23 µM; in test [5], 0.53 µM; in [6], 0.19 µM. Besides, the half-inhibitory concentration (IC50) in test [7] worked out at 0.715 µM; in test [8], 0.734 µM; in test [9], 0.4 µM; in test [10], 0.68 µM; in [11] it was 0.39 µM. Moreover, in [12], the Toxicity ratio amounted to 1.7.

For the compound `CN(C)CCN1C(=O)c2cccc3cc4ccc([N+](=O)[O-])cc4c(c23)C1=O`, the concentration for half-maximal inhibition (IC50) in test [1] is 0.0025 µM; in test [2], 0.025 µM; in [3], 0.025 µM; in [4], 0.014 µM; in test [5] it was 0.0087 µM; in test [6], 0.013 µM. Also, the concentration for half-maximal inhibition (IC50) was determined as 0.023 µM in test [7]; 0.801 µM in [8]; 0.0095 µM in [9]; 0.074 µM in test [10]; 0.018 µM in test [11]. Moreover, the Toxicity ratio in test [12] stood at 36.

For `Cc1ccc2cc3cccc4c3c(c2c1)C(=O)N(CCN(C)C)C4=O`, the IC50 is 0.014 µM in [1]; 0.041 µM in [2]; 0.054 µM in [3]; 0.09 µM in test [4]; 0.14 µM in test [5]; 0.11 µM in [6]. Besides, the IC50 in [7] was 0.068 µM; in [8], 1 µM; in test [9] it was 0.12 µM; in [10], 0.12 µM; in test [11], 0.081 µM. Besides, the Toxicity ratio in [12] is 16.

`CNCCN1C(=O)c2cccc3cc4ccc(Cl)cc4c(c23)C1=O`: the IC50 stood at 0.031 µM in [1]; 0.0058 µM in test [2]; 0.0146 µM in test [3]; 0.042 µM in test [4]; 0.05 µM in [5]; 0.049 µM in test [6]. The IC50 is 0.102 µM in test [7]; 1.43 µM in test [8]; 0.051 µM in test [9]; 0.064 µM in test [10]; 0.044 µM in test [11]. Besides, the Toxicity ratio in test [12] was 28.

With `COc1ccc2cc3ccccc3c3c2c1C(=O)N(CCN(C)C)C3=O`, the IC50 in test [1] worked out at 0.081 µM; in test [2], 0.07 µM; in test [3], 0.179 µM; in test [4], 0.52 µM; in [5], 0.69 µM; in test [6] it was 0.35 µM. Besides, the IC50 in [7] is 0.507 µM; in test [9], 0.66 µM; in [10], 0.9 µM; in test [11], 0.182 µM.

Consider `COc1ccc2cc3cccc4c3c(c2c1)C(=O)N(CCN(C)C)C4=O`, for which the IC50 came to 0.031 µM in test [1]; 0.021 µM in [2]; 0.052 µM in [3]; 0.041 µM in [4]; 0.052 µM in test [5]; 0.038 µM in test [6]. Besides, the IC50 in test [7] worked out at 0.078 µM; in [8] it was 9.1 µM; in [9] it was 0.04 µM; in test [10], 0.061 µM; in [11], 0.052 µM. Besides, the Toxicity ratio in test [12] was 182.

As for `CN(C)CCN1C(=O)c2cccc3cc4cccc(O)c4c(c23)C1=O`, the IC50 in [1] was 0.04 µM; in [2], 0.189 µM; in test [3], 0.189 µM; in [4] it was 0.08 µM; in test [5] it was 0.2 µM; in [6], 0.081 µM. The IC50 is 1.89 µM in test [7]; 15.4 µM in [8]; 0.1 µM in [9]; 0.27 µM in test [10]; 0.54 µM in test [11]. The Toxicity ratio in [12] is reported as 18.

Regarding `COc1ccc2c3c4c(cccc4cc2c1)C(=O)N(CCN(C)C)C3=O`, the IC50 in [1] was found to be 0.027 µM; in test [2] it was 0.054 µM; in test [3] it was 0.054 µM; in [4], 0.095 µM; in test [5], 0.12 µM; in test [6] it was 0.073 µM. Also, the IC50 in test [7] worked out at 0.543 µM; in test [9] it was 0.065 µM; in [10], 0.13 µM; in test [11] it was 0.163 µM. The Cardiotoxicity in test [8] is under 2600. Besides, the Toxicity ratio in [12] is under 10.3.
